Source: PubChem
A selection: hits, their analogues and other compounds. The true share with any hit is near 6.3%.
tolC growth inh – E. coli tolC mutant growth inhibition; AID 573; growth inhibition, % at 10 µM (by protocol); 65,000 compounds, 2.2% hits; E. coli BW25113 tolC mutant growth, OD615;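 active means growth inhibition at or above a cutoff equal to the mean over every tested compound plus 3 SD, cut at about 60% in these data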;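 further: growth measured after 20 h incubation at 37 °C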
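Test system: tolC-deleted E. coli BW25113 | Medium: LB with kanamycin 50 µg/mL | Compound dosing: Single concentration, 10 µM final per compound | Schedule: 37 °C, 20 h exposure | Measured by: OD at 615 nm | Evaluation: Percent growth inhibition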
Ecoli WT expand – E. coli BW25113 growth inhibition, expanded screen; OD600 absorbance; growth inhibition, % at 100 µM; 98,000 compounds, 0.15% hits; AID 710;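 active means growth inhibition above about 50% at one test dose, limit read from the data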;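 further: growth measured after 20 h incubation at 37 °C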
PostGolgi yeast – growth inhibition of a yeast mutant, post-Golgi transport screen; post-Golgi transport phenotypic cell assay; AID 739; 98,000 compounds, 0.9% hits; inhibition, % at 10 µM;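 further: yeast cells grown in 1536-well plates; yeast grown about 18 h at 30C before absorbance read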
PostGolgi ctrl – growth of the yeast control strain, post-Golgi counter-screen; efflux-deficient yeast background strain, growth absorbance A615, 16 h; inhibition, % at 10 µM; 98,000 compounds, 5% hits; AID 738
* hit, by the source's call; / = no result shown. Unless noted, no stated cut-off is given here; in the data, active means inhibition above about 30%; inactive means the rest.

SMILES	tolC growth inh	Ecoli WT expand	PostGolgi yeast	PostGolgi ctrl
Cc1ccc(N2CCn3c2nc2c3c(=O)n(CCc3ccccc3)c(=O)n2C)cc1	-9.5	/	/	/
O=C(Nc1ccccc1O)c1ccccc1O	-3.5	63.0*	9.1	8.6
Oc1c(C(c2ccco2)N2CCN(C(c3ccccc3)c3ccccc3)CC2)sc2ncnn12 (stereo unspecified)	64.5*	-4.0	-1.8	10.7
Cc1ccc(C(=O)CSc2nnc(CNc3ccc(C)cc3C)n2Cc2ccco2)cc1	24.1	-6.0	-4.4	40.5*
COc1cccc(CSc2nc3ccccc3cc2C=O)c1	/	-9.0	32.5*	51.3*
COc1ccc(NC(=O)C(=O)N/N=C/c2cc(C)n(-c3cccc(Cl)c3Cl)c2C)c(OC)c1	/	-7.0	3.3	4.0
CCc1cc2c(=O)c(Oc3ccccc3F)c(C)oc2c(CN(C)C)c1O	-5.7	6.0	50.7*	-1.8
O=C(Nc1ccc2c(c1)OCCO2)c1cc2sccc2n1Cc1ccc(F)cc1	/	-24.0	-4.6	52.9*
COC(=O)CCC(=O)Nc1cccc2ccccc12	/	6.0	10.8	34.1*
O=C(CSc1nccn1-c1ccccc1)Nc1ccc2c(c1)OCO2	5.8	6.0	-0.1	13.3
c1ccc(Nc2nc(N3CCCC3)nc(N3CCCC3)n2)cc1	/	-2.0	8.2	69.7*
Cc1nc(CN2CCN(C(=O)c3ccc(Br)cc3)CC2)cs1	-1.0	-3.0	-0.5	12.1
Cc1cccc(OCC(=O)O/N=C(\N)Cc2ccc(Cl)cc2)c1	/	3.0	30.2*	-1.8
CC(C)CC(=O)c1c[nH]c(C(=O)NCc2cccs2)c1	/	-9.0	-2.6	10.1
COc1ccccc1-n1c(SCC(=O)NC(C)(C)C)nc(O)cc1=O	-7.4	-1.0	1.5	5.2
CCN(CCNC(=O)C1CCN(Cc2nc(-c3ccc(Cl)cc3)oc2C)CC1)c1ccccc1	6.9	12.0	2.5	23.3
O=C1c2ccccc2NC(c2ccccn2)N1c1ccc(Cl)cc1 (stereo unspecified)	19.4	6.0	4.0	-1.1
O=C(COc1ccc([N+](=O)[O-])cc1)Nc1ccc(C(=O)NCc2cccnc2)cc1	/	21.0	-5.4	8.9
COC(=O)c1c(C)oc2ccc(OC(=O)c3cccs3)cc12	83.8*	-15.0	-11.7	2.7
CC(C)N1C2OC(C3OC4C(O3)N(C(C)C)S(=O)(=O)N4C(C)C)OC2N(C(C)C)S1(=O)=O (stereo unspecified)	/	-6.0	103.5*	96.2*
COc1cc(S(=O)(=O)N2CCN(c3ccccc3)CC2)ccc1Cl	10.1	4.0	12.4	18.6
COc1ccccc1NC(=O)CN1CCC(C(=O)c2ccc(F)cc2)CC1	/	5.0	-5.3	32.4*
Cc1ccccc1OCCCCc1c(C)n[nH]c1C	100.0*	9.0	1.9	45.5*
COc1ccc(CSc2n[nH]c(C)n2)cc1Br	11.0	7.0	16.9	8.6
COC(=O)C1=C(C)N=c2s/c(=C3\C(=O)Nc4ccccc43)c(=O)n2C1c1ccccc1 (stereo unspecified)	16.1	-23.0	-0.6	38.7*
SMILES	tolC growth inh	Ecoli WT expand	PostGolgi yeast	PostGolgi ctrl
COc1ccc(N(CC(=O)NCc2cccnc2)S(=O)(=O)c2c(C)nn(C)c2C)cc1	-18.2	0.0	-3.9	37.1*
COc1ccccc1NC(=O)Cn1nc(-c2ccc(Cl)cc2)c2ccccc2c1=O	/	-10.0	0.3	28.2
COc1ccc(CSC(=N)N)cc1[N+](=O)[O-]	/	6.0	4.4	4.6
NC(=O)c1cc(N)ccc1N1CCCC1	-9.6	7.0	1.4	31.8*
CC(C)CC(c1nnnn1Cc1ccco1)N1CCN(c2cccc(Cl)c2)CC1 (stereo unspecified)	9.4	-11.0	-7.5	39.9*
CC(C)(C)n1nnnc1C(c1cccs1)N(Cc1ccccc1)Cc1cccnc1 (stereo unspecified)	80.0*	-9.0	13.3	28.1
Cc1cccc(NC(=O)C2CCCN2S(=O)(=O)c2cccc3cccnc23)c1 (stereo unspecified)	11.2	-2.0	-2.4	20.0
Cc1ccccc1-c1nc(CN2CCC(C(=O)NCCC3=CCCCC3)CC2)c(C)o1	65.1*	16.0	1.9	8.9
CCOc1ccc(-n2c(SCC(=O)Nc3ccc4c(c3)OCO4)nc3ccccc3c2=O)cc1	/	-4.0	0.5	18.5
C/C(CC(=O)Nc1cccc2c1CCCC2)=N\NC(=O)c1ccccc1N	/	-1.0	16.5	32.0*
O=C(Nc1ccccc1)c1nnn(Cc2ccccc2)c1NC(=O)C(F)(F)F	/	2.0	2.7	7.0
CC(C)(C)c1ccc(OCCON2C(=O)CCC2=O)c(Cl)c1	/	-7.0	-2.1	33.4*
CCc1ccc(/C=N/NC(=O)c2cc(C3CC3)nc3ccc(Br)cc23)s1	/	-7.0	-5.4	12.6
CS(=O)(=O)c1sc2nc(-c3cccs3)cc(-c3ccccc3)c2c1N	17.3	-6.0	0.3	5.9
CCCCOc1ccccc1Cn1c(=O)oc2ccc(C)cc21	69.9*	-1.0	4.0	18.1
COCc1nnc(NC(=O)c2sc3ccccc3c2Cl)s1	46.9	-7.0	-2.9	30.0*
O=C(/C=C/c1ccccc1)CC(O)(c1ccccc1)C(F)(F)C(F)F (stereo unspecified)	/	-1.0	8.2	65.6*
CC(C)(C)n1nnnc1CN(Cc1ccco1)Cc1cc2cc3c(cc2[nH]c1=O)OCO3	-0.7	-1.0	-2.8	1.2
COc1cccc(-n2nnnc2SCC(=O)Nc2ccc3c(c2)OCCO3)c1	/	-4.0	39.0*	31.4*
Cn1c(=O)n(CCc2ccccc2)c(=O)c2c1nc1n2CCCN1Cc1ccccc1	25.9	-16.0	4.9	12.7
Cc1ccc(Cl)cc1N1CCN(C(CC(C)C)c2nnnn2CC2CCCO2)CC1 (stereo unspecified)	-2.2	0.0	-3.5	5.9
Cc1sc2nc(C(C)C)nc(SCC(=O)N3CCN(C(=O)c4ccco4)CC3)c2c1C	32.2	-4.0	1.9	41.0*
O=C1NC2=C(C(=O)CCC2)C(c2ccc3ncccc3c2)N1 (stereo unspecified)	-9.6	0.0	4.9	-3.5
Clc1ccc(CSc2nnc(-c3ccncc3)o2)c(Cl)c1	9.1	-5.0	-0.3	16.1
Cc1ccc(CSC2=Nc3sccc3C3=NC(=O)CN23)cc1	/	0.0	0.5	6.0
SMILES	tolC growth inh	Ecoli WT expand	PostGolgi yeast	PostGolgi ctrl
COc1ccccc1NC(=O)CSc1nc(O)cc(=O)n1-c1ccccc1OC	2.0	-11.0	-3.0	35.0*
CC(C)CC(c1nnnn1CCc1ccccc1)N1CCN(C(=O)c2ccco2)CC1 (stereo unspecified)	0.7	-2.0	1.7	30.4*
Cc1ccc(-n2c(C)cc(C(=O)COC(=O)c3c(C)noc3C)c2C)cc1	82.4*	-9.0	-3.0	22.1
CCCCCCn1c(=O)c(-c2ccccc2)c(O)c2ccccc21	/	-1.0	-5.3	37.6*
Nc1nc(SCc2ccccc2)ns1	3.7	11.0	-5.7	18.6
Cc1c(C(=O)NCc2ccccn2)oc2ccccc12	-1.8	1.0	10.5	11.0
CCC(CC)C(=O)Nc1cccc(/C(C)=N/NC(=O)c2ccccc2Cl)c1	/	8.0	7.5	-1.1
O=C(NCc1ccc(F)cc1)C1CCC(=O)N1C1CCCCC1 (stereo unspecified)	2.0	7.0	-3.3	34.7*
COc1ccc(NC(=O)CCc2nc(-c3ccccc3F)no2)cc1	21.4	4.0	-6.0	7.9
N/C(Cc1ccc(Cl)cc1)=N\OC(=O)c1ccccc1	/	1.0	-0.9	45.5*
CSc1nnc2c3ccccc3n(CCc3ccccc3)c2n1	-4.1	0.0	0.5	17.9
O=C1CCC(/C=C/c2ccccc2)=NN1Cc1ccc(Cl)c(Cl)c1	/	-16.0	22.6	60.2*
COc1ccc(C(=O)n2c(SC)nc3cc4c(cc32)OCCO4)cc1	/	-5.0	7.4	3.5
CCOC(=O)c1sc(NC(C)=O)nc1-c1ccccc1	/	2.0	-15.1	-2.6
O=C(CSc1nnc(-c2cccs2)n1-c1ccccc1)N1CCc2ccccc21	5.2	/	/	/
Cc1cc(N2CCCCC2)n2ncc(-c3ccc(Cl)cc3)c2n1	24.1	-10.0	1.2	7.1
